Hits are enriched below; roughly 3% of the tested compounds scored in any of these assays.
S1P3 agonist = human S1P3 receptor agonists, primary screen, cell-based, primary and confirmation, NFAT-BLA reporter; activation, % at 4.5 µM; Sphingosine 1-phosphate receptor 3 (Homo sapiens), Q99500; 60,000 tested, 0.1% active; S1P3 NFAT-BLA reporter cells, agonism, FRET ratio; relative to 1 µM S1P, basal subtracted;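 active means activation above the screen-wide mean plus 3 SD, cut at about 4.5% in these data, passing the limit was not always enough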
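Benchmarks: high control 1 µM S1P / System: stable CHO line with human S1P3, Gα16, NFAT-BLA reporter / Dosing: single compound concentration, 4.5 µM final / Timing: 4 h compound at 37 °C, 2 h substrate at RT / Measured by: FRET β-lactamase substrate fluorescence, excitation 405 nm, 460/535 nm emission ratio, background-subtracted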
5HT1a ag = human 5-HT1a receptor agonists, primary screen, cell-based, CHO, Ga15 NFAT-bla reporter; 5-hydroxytryptamine receptor 1A (Homo sapiens), P08908; CHO 5-HT1a Ga15 NFAT-bla reporter, FRET ratio; 0% basal, 100% maximal reference agonist; activation, % at 10 µM; 65,000 tested, 0.56% active; AID 567, 2006;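 active means activation above the screen-wide mean activation plus 3 SD, cut at about 19% in these data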
S1P1 ag pot = S1P1 agonists and agonism potentiators, primary screen, cell-based, primary and confirmation screens, CRE-bla reporter | 56,000 tested, 0.57% active | Sphingosine 1-phosphate receptor 1 (Homo sapiens), P21453 | S1P1 CRE-bla cells, forskolin, beta-lactamase FRET, potentiator mode; S1P1 agonist co-added at EC20, 2 nM; 100% = saturating reference agonist, 0% = basal | activation, % at 9.5 µM;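 active means activation above a cutoff set at the mean activation of all tested compounds plus 3 SD, cut at about 54% in these data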;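 further: forskolin at 4 µM as EC80 and the EC20 agonist is SEW2871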
Target sequence (P21453 whole entry, looked up): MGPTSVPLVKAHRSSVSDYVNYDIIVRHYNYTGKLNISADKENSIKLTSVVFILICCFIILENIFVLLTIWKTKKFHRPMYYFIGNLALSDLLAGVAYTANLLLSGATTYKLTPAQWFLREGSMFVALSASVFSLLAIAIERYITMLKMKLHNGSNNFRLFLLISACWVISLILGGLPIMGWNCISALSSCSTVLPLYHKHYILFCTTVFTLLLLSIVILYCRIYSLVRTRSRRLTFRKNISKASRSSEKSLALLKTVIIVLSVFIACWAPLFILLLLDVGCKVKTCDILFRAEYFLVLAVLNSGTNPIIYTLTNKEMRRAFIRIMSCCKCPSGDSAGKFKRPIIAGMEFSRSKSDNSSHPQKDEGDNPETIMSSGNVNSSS
5HT1E antag = 5-HT1E receptor antagonists, primary screen, cell-based, HTS; 65,000 tested, 0.99% active; CHO 5-HT1E Ga15 NFAT-bla reporter, FRET, antagonist; 5-hydroxytryptamine receptor 1E (Homo sapiens), P28566; inhibition, % at 6 µM;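 active means inhibition above a set limit, the mean inhibition across every tested compound plus 3 SD, cut at about 29% in these data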;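 further: signal is the 460 over 535 nm emission ratio of beta-lactamase substrate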
5-HT1A blocker = human 5-HT1a receptor antagonists, primary screen, cell-based, CHO, Ga15 NFAT-bla reporter. 62,000 tested, 0.68% active. 5-hydroxytryptamine receptor 1A (Homo sapiens), P08908. inhibition, % at 10 µM. CHO 5-HT1a Ga15 NFAT-bla reporter, antagonist mode;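 active means inhibition above the mean of all tested compounds plus 3 SD, cut at about 43% in these data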;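 further: receptor stimulated by 5-CT agonist at 100 nM near EC80; beta-lactamase reporter measured by ratiometric fluorescence of a cleavable substrate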
HTR1E agonist = 5-HT1E receptor agonists, primary screen, cell-based, HTS; CHO 5-HT1E Ga15 NFAT-bla reporter, FRET; 0% DMSO wells, 100% control agonist wells; 5-hydroxytryptamine receptor 1E (Homo sapiens), P28566; AID 574, 2007; activation, % at 6 µM; 65,000 tested, 0.69% active;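 active means activation above a set limit, the screen-wide mean activation plus 3 SD, cut at about 8.5% in these data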
Of the large screens only hits and unclear results are named; the others gave an inactive call.

CCOc1ccc(-c2nc(-c3ccccc3)no2)cc1OCC	S1P3 agonist 14, S1P1 ag pot 108
Nc1nonc1-c1nc2ccccc2n1Cc1ccc(F)cc1Cl	5-HT1A blocker 62.7
O=C(c1cnc2sccn2c1=O)N(Cc1ccccc1)c1ccccn1	5HT1a ag 27
Cc1cc(C)nc(SC2CCCCC2O)n1 (centres undefined)	none
CSc1nc2ccc(NC(=O)C3CC(=O)N(Cc4ccco4)C3)cc2s1 (centres undefined)	none (no result: S1P3 agonist, S1P1 ag pot)
COc1ccc2nc(SCc3nc(N)nc(Nc4ccccc4)n3)[nH]c2c1	5HT1E antag 40
O=C1CN(C(=O)c2ccc(Br)o2)C(c2ccccc2)c2cc(Br)ccc2N1 (centres undefined)	none
COC(=O)CS(=O)(=O)c1nnc([C@H](Cc2ccccc2)NC(=O)OC(C)(C)C)o1	S1P1 ag pot 55.6, 5HT1E antag 29.4
CCOC(=O)c1cc2sccc2n1CC(=O)c1ccc2c(c1)OCCO2	HTR1E agonist 21.6
CCOC(=O)c1oc2ccccc2c1NC(=O)c1cc(OC)cc(OC)c1	HTR1E agonist 112
c1ccc(CCNc2c3c(nc4ncnn24)CCC3)cc1	none
O=C(O)c1ccc(Cl)c(S(=O)(=O)NCc2ccco2)c1	none
CCOC(=O)c1nnn(-c2nonc2N)c1COc1cc(C)c(Cl)c(C)c1	5-HT1A blocker 48.6
C=CCN1C(=O)N(/C=C/C)c2cccc3cccc1c23	none (no result: S1P1 ag pot)
Cc1ccccc1NC(=O)C1CCN(c2cnccn2)CC1	none
COc1ccccc1N/C(N)=N/c1nc(CSc2ccc(C)cc2)cc(=O)[nH]1	S1P1 ag pot 58.8
CC1CN(c2nnnn2-c2ccccc2)CC(C)O1 (centres undefined)	HTR1E agonist 53.6
COCCCNC(=O)CCCn1c(=O)c2ccccc2n(CC(=O)Nc2c(C)cc(C)cc2C)c1=O	HTR1E agonist 42.6
COc1ccc(OC)c(C(=O)CN2C(=O)NC(C)(c3ccccc3)C2=O)c1 (centres undefined)	5HT1a ag 161.0
N#CCSc1nc2cc(C(=O)N3CCC(C(N)=O)CC3)ccc2c2nc3ccccc3n12	5HT1E antag 53
Cc1sc2ncn(CC(=O)OC(C)C(=O)NC(C)(C)C)c(=O)c2c1C (centres undefined)	5HT1a ag 98 (no result: S1P3 agonist, S1P1 ag pot)
Cc1cc(NC(=O)c2cc3ccccc3o2)cc(C)c1OCC(=O)N1CCOCC1	none (no result: S1P1 ag pot)
Cn1c(C(=O)NCCCN2CCN(c3ccccc3F)CC2)cc2c(=O)[nH]c3ccccc3c21	5-HT1A blocker 75, HTR1E agonist 25
CC1(C)Cc2c(c(N3CCOCC3)nc3sc(-c4ccc(C(=O)O)o4)c(N)c23)CO1	none
N#Cc1c(-c2ccccc2)cc(C2CC2)nc1N	5HT1E antag 32.8
CCN1CCc2c(sc3c2c(NCc2ccco2)nc2nnnn23)C1	none
N=c1n(CCN2CCCC2)c2ccccc2n1CC(O)c1ccco1 (centres undefined)	none
N=c1n(CCN2CCCCC2)c2ccccc2n1CC(O)COc1ccccc1 (centres undefined)	5-HT1A blocker 49
CC(CCc1ccccc1)NC(=O)c1ccncc1 (centres undefined)	none (no result: S1P1 ag pot)
COc1ccc2c(c1)c(CCN1C(=O)c3ccccc3C1=O)cn2C(=O)c1ccco1	none
COc1ccccc1N1CCN(Cc2ccco2)CC1	HTR1E agonist 9.2
COc1cccc(CNC(=O)c2nnn(CC(=O)Nc3ccc(C)c(C)c3)c2N)c1	none (no result: S1P3 agonist, S1P1 ag pot)
c1ccc(Cn2nnnc2C(c2cccs2)N2CCc3ccccc3C2)cc1 (centres undefined)	5-HT1A blocker 52.5
COc1ccc2[nH]cc(CCNC(=O)C3CCCNC3=O)c2c1 (centres undefined)	none
CCOC(=O)c1nc(S(C)(=O)=O)ncc1Cl	5HT1E antag 75.3, 5-HT1A blocker 86.0
COc1ccccc1-c1nc(-c2cccc(C)c2)no1	S1P1 ag pot 99
COc1ccccc1-n1nnnc1SCc1ccccc1	none

From PubChem
